# Sampled rows, rich in hits. Any-hit rate of the full collection: about 4.1%.
# KCNK3 inh: human KCNK3 channel inhibitors, primary screen, CHO cells, FluxOR thallium flux, B-score; Potassium channel subfamily K member 3 (Homo sapiens), O14649; FluxOR fluorescence; stronger effect = lower value; B-score at 10 µM; 340,000 tested, 0.84% active; AID 602410, 2012;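 active = B-score under library mean minus 4 SD, starting fluorescence ratio at most library mean plus 5 SD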;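 note: more negative B-score means stronger inhibition of thallium flux through KCNK3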
# KCNQ1 inh: inhibitors of human KCNQ1 channel, primary screen, cell-based, thallium flux, high-throughput; Potassium voltage-gated channel subfamily KQT member 1 (Homo sapiens), P51787; CHO-K1 KCNQ1, FluxOR thallium flux fluorescence; stronger effect = higher value; B-score at 10 µM; 310,000 tested, 1.3% active; AID 2642, 2010;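 active = compounds whose thallium flux B-score, printed positive for inhibition, exceeds three library SD while starting fluorescence stays within three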;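 note: channel opened by potassium depolarization with thallium stimulus after 20 min compound exposure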
# KCNK9 block: KCNK9 potassium channel inhibitors, primary screen, HEK293 cells, thallium flux; AID 488922, 2010; 310,000 tested, 1.2% active; B-score at 10 µM; FluxOR thallium flux fluorescence; stronger effect = lower value; Potassium channel subfamily K member 9 (Homo sapiens), Q9NPC2;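 active = ratio B-score over 3 SD below the library mean, with starting fluorescence within 5 SD of its mean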;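 note: negative B-score means less thallium flux so channel inhibition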
# KCC2 mod: KCC2 cotransporter modulators, thallium flux, primary screen, cell-based, HEK293 KCC2, FluoZin-2 fluorescence, MLSMR | Solute carrier family 12 member 5 (Homo sapiens), Q9H2X9 | KCC2 cells, thallium flux FluoZin-2 fluorescence | B-score of Tl+ flux slope (higher = more flux/activation; lower = inhibition) at 10 µM | 190,000 tested, 2.2% active | AID 1456, 2008;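 active = thallium flux slope and its plate-corrected score both differing from the plate sample mean at a set confidence after two filtering rounds, in either direction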;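 note: slope of fluorescence scaled to starting intensity during 10 to 20 s after thallium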
# Target sequence (Q9H2X9 whole entry, looked up): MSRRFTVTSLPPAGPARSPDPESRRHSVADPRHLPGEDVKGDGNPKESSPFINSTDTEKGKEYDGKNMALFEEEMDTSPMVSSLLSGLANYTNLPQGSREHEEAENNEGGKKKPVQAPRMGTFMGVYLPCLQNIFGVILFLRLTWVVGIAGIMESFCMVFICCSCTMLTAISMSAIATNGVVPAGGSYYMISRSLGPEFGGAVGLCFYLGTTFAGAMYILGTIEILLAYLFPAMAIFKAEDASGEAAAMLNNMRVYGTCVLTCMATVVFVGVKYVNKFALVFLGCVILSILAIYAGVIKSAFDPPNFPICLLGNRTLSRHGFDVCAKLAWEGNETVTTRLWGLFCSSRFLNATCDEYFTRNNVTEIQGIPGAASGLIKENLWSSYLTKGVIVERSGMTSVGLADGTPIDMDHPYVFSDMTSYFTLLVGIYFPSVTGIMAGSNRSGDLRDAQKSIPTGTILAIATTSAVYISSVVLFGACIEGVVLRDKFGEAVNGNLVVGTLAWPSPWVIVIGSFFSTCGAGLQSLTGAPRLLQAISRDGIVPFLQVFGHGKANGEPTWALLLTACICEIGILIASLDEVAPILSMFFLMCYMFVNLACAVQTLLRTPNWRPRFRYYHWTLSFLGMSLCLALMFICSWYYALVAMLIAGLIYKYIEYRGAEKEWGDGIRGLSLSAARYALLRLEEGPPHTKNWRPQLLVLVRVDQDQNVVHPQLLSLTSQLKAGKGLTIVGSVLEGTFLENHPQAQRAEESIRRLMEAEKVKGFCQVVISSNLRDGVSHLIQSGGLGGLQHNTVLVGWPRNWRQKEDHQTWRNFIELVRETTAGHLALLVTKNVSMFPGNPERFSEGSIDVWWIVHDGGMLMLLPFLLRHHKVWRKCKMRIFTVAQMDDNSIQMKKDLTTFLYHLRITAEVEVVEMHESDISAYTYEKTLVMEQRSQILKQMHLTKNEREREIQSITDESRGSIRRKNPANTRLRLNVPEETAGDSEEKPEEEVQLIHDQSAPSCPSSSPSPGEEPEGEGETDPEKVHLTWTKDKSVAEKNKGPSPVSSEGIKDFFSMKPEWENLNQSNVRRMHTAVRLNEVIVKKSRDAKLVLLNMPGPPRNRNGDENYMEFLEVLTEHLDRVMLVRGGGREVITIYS
# KCNQ1 act: potentiators or activators of KCNQ1 channel, primary screen, cell-based, thallium flux, high-throughput; B-score at 10 µM; Potassium voltage-gated channel subfamily KQT member 1 (Homo sapiens), P51787; CHO-K1 KCNQ1, thallium flux FluxOR fluorescence; stronger effect = higher value; 310,000 tested, 0.35% active;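 active = fluorescence ratio B-score, a plate-corrected score, at least three library SD, with initial intensity B-score within 5 SD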
#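 System: CHO-K1 cells stably expressing KCNQ1 / Medium: assay buffer for compound exposure, DMSO matched across wells / Reagent: thallium- and potassium-containing depolarizing buffer / Compound: one concentration, matched DMSO / Incubation: 20 min compound pretreatment at room temperature / Measured by: kinetic FluxOR fluorescence, 10 s baseline plus 110 s post-stimulus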
# hERG rescue: hERG rescue from dofetilide block, primary screen, cell-based, CHO-hERG, FluxOR thallium flux, dofetilide IC70; Voltage-gated inwardly rectifying potassium channel KCNH2 (Homo sapiens), Q12809; dofetilide IC70 present; activation (rescue from dofetilide block), less the hit threshold, % at 10 µM; 310,000 tested, 0.51% active; AID 1511, 2009;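 active = activation above the mean of controls blocked by dofetilide plus 5 SD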;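 note: thallium influx through hERG after potassium depolarization seen as dye fluorescence rise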
# KCNK9 block conf: KCNK9 potassium channel inhibitors, confirmation, HEK293 cells, thallium flux, duplicate. shares compounds with KCNK9 block. FluxOR thallium flux fluorescence. inhibition, % at 10 µM. 4,900 tested, 43% active;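 active = thallium signal inhibited by more than 5 SD of the compound-free buffer control wells, on both duplicate plates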;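 note: 0% = assay buffer control wells without compound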
# Kir2-1 spec: mouse Kir2.1 channel inhibition, confirmation, selectivity assay for KCNK9 modulator project, cell-based, HEK293, thallium flux; shares compounds with KCNK9 block; inhibition, % at 10 µM; Kir2.1 cells, FluxOR thallium flux fluorescence; 4,900 tested, 4% active;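 active = thallium signal drop more than 5 SD beyond the mean of the no-compound control wells, seen in both duplicate plates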;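 note: signal is fluorescence rise after thallium addition divided by baseline fluorescence; plate controls were assay buffer only for no effect and full block by chlorpromazine control for full effect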
# HEK293 Tl ctr: thallium flux in non-induced HEK293 cells, confirmation, counter-screen for KCNK9 inhibitor project, cell-based, second counter screen, non-induced KCNK9-HEK293; 4,900 tested, 40% active; shares compounds with KCNK9 block; FluxOR thallium flux; inhibition, % at 10 µM;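 active = thallium signal drop beyond 5 SD of the untreated control mean, on both duplicate plates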;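 note: plate controls were buffer only IC0 wells for no effect and SID17386958 at its maximal inhibitory level for full effect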
# KCNK3 inh conf: retest of human KCNK3 channel inhibitors, confirmation, CHO cells, FluxOR thallium flux, triplicate. shares compounds with KCNK3 inh. FluxOR fluorescence; 0% buffer, 100% carvedilol maximal block. ratio percent of control, % at 10 µM. 2,400 tested, 99% active. AID 651638, 2012;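 active = ratio percent of control, averaged over triplicates, above buffer control mean plus 5 SD, cut at about 64% in these data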;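 note: ratio is the fluorescence rise from min to max over baseline after thallium stimulus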
# KCNK3 uninduced: thallium flux inhibition in non-induced cells, primary screen, counter-screen for KCNK3 inhibitor project, cell-based, non-induced KCNK3 line, FluxOR thallium, triplicate | shares compounds with KCNK3 inh | non-induced KCNK3 parental cells; stronger effect = lower value | thallium flux ratio (lower = more inhibition) at 10 µM | 2,400 tested, 40% active | AID 651747, 2012;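 active = thallium flux ratio, averaged over three wells, more than 5 SD below the buffer control mean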;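 note: host cells are CHO cells without KCNK3 induction; ratio is peak minus trough fluorescence over baseline then normalized to buffer controls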
# The depositor's hits bear a star; i = inactive; · = no result shown.
SMILES,KCNK3 inh,KCNQ1 inh,KCNK9 block,KCC2 mod,KCNQ1 act,hERG rescue,KCNK9 block conf,Kir2-1 spec,HEK293 Tl ctr,KCNK3 inh conf,KCNK3 uninduced
O=C(Cc1cccc(C(F)(F)F)c1)Nc1ccccc1N1CCCC1,i,i,i,·,i,-3,·,·,·,·,·
Cc1cc(C2(c3ccc(O)c(C)c3)C(=O)N(C)c3ccc(Br)cc32)ccc1O,i,i,i,·,i,-10,·,·,·,·,·
Cc1ccc(N2C(=O)c3ccccc3C2Nc2ccc(S(=O)(=O)N3CCCCC3)cc2)nc1 (stereo not drawn),-10*,i,-11*,-0.91,i,-4,i,i,30%*,121*,0.15*
Cc1cccc(C(=O)NC(=S)Nc2ccc(Cc3ccncc3)cc2)c1,i,i,i,0.52,i,-4,i,i,i,·,·
COc1ccc(CNC(=O)C(c2ccc(C)cc2)N(Cc2cccs2)C(=O)c2ccc3c(c2)OCCO3)cc1 (stereo not drawn),i,i,i,-0.58,i,-17,i,i,i,·,·
COc1ccc(/C=N/NC(=O)c2cccc(NC(=O)c3ccccc3Cl)c2)c(OC)c1,-10*,i,-12*,-1.9,i,-8,49%*,i,i,106*,i
O=C(c1ccccc1Cl)N1N=C(c2ccc(Br)cc2)CC1c1nc2ccccc2[nH]1 (stereo not drawn),i,i,-8.9*,1.4,i,-7,36%*,i,30%*,·,·
O=C(c1nn2c(C(F)(F)F)cc(-c3cccs3)nc2c1Br)N1CCCc2ccccc21,i,i,i,-1.8,i,-2,·,·,·,·,·
COc1ccc(OC)c(CCNC(=O)c2cccc(NC(=O)C3=C(C)OCCS3)c2)c1,-11*,i,-8.2*,·,i,-22,38%*,i,i,97*,i
S=C(NC1CCCCC1)N(CCc1nc2ccccc2[nH]1)C1CCCC1,-10*,i,i,-0.69,i,-14,i,i,i,118*,0.13*
COC(=O)CN1C(c2ccc(OC)cc2)=Nc2ccc(Cl)cc2C1c1ccccc1 (stereo not drawn),i,i,i,-1.2,i,-10,·,·,·,·,·
N#Cc1ccc(-c2ccco2)nc1SCC(=O)c1ccc(Cl)cc1,-13*,i,-8.3*,-0.012,i,-17,44%*,i,38%*,146*,0.14*
CNc1cc(CSC)nc(SCc2ccc(Cl)cc2Cl)n1,-9.2*,i,-12*,0.78,i,-4,56%*,i,50%*,142*,0.15*

# Bioassay records from PubChem.
